≈ marks a conversion by molar mass, not a printed value.
How the values were obtained:
Format in all cases: functional, Salmonella enterica subsp. enterica serovar Typhimurium
[1] = tested on: Salmonella typhimurium; assay: Antimicrobial activity against Salmonella enterica serovar Typhimurium S21-3 acrAB::Kan with GyrA S83F, ParC S80I mutation
In short: (§1)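 MICs measured by broth microdilution on the Sensititre automated system and interpreted by CLSI broth microdilution standards. Ciprofloxacin was also tested by agar dilution, widening the range to 0.0075–128 μg/ml. Quality control strains were E. coli ATCC 25922 and 35218, E. faecalis ATCC 29212, S. aureus ATCC 29213 and P. aeruginosa ATCC 27853.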

[2] = tested on: Salmonella typhimurium; assay: Antimicrobial activity against Salmonella enterica serovar Typhimurium S21-3 with GyrA S83F, ParC S80I mutation; in short: as §1
[3] = tested on: Salmonella typhimurium; assay: Antimicrobial activity against Salmonella enterica serovar Typhimurium S21-1 tolC::Kan with GyrA S83F mutation; in short: as §1
[4] = tested on: Salmonella typhimurium; assay: Antimicrobial activity against Salmonella enterica serovar Typhimurium S21 acrAB::Kan
In short: (§2)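 MICs by automated broth microdilution panels, interpreted to CLSI broth microdilution standards. Ciprofloxacin additionally tested by agar dilution across 0.0075 to 128 μg/ml. Quality control strains: E. coli ATCC 25922 and 35218, Enterococcus faecalis ATCC 29212, S. aureus ATCC 29213, P. aeruginosa ATCC 27853. Test strains are kanamycin-marked deletion mutants of ground-beef isolate S21.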

[5] = tested on: Salmonella typhimurium; assay: Antimicrobial activity against Salmonella enterica serovar Typhimurium S21-4 tolC::Kan with GyrA S83F, ParC S80I mutation; in short: as §1
[6] = tested on: Salmonella typhimurium; assay: Antimicrobial activity against Salmonella enterica serovar Typhimurium CHS38 with GyrA D87G mutation; in short: as §1
[7] = tested on: Salmonella typhimurium; assay: Antimicrobial activity against Salmonella enterica serovar Typhimurium CHS18 tolC::Kan with GyrA S38F mutation; in short: as §1
[8] = tested on: Salmonella typhimurium; assay: Antimicrobial activity against Salmonella enterica serovar Typhimurium S21-4 with GyrA S83F, ParC S80I mutation; in short: as §1
[9] = tested on: Salmonella typhimurium; assay: Antimicrobial activity against Salmonella enterica serovar Typhimurium CHS18 with GyrA S38F mutation; in short: as §1
[10] = tested on: Salmonella typhimurium; assay: Antimicrobial activity against Salmonella enterica serovar Typhimurium CHS18 gyrA+ with GyrA S38F mutation; in short: as §1
[11] = tested on: Salmonella typhimurium; assay: Antimicrobial activity against Salmonella enterica serovar Typhimurium CS3 gyrA+ with GyrA S83F, D87N, ParC S80I mutation; in short: as §1
[12] = tested on: Salmonella typhimurium; assay: Antimicrobial activity against Salmonella enterica serovar Typhimurium S21-1 GyrA S83F mutant; in short: as §1
[13] = tested on: Salmonella typhimurium; assay: Antimicrobial activity against Salmonella enterica serovar Typhimurium CHS38 acrAB::Kan with GyrA D87G mutation; in short: as §1
[14] = tested on: Salmonella typhimurium; assay: Antimicrobial activity against Salmonella enterica serovar Typhimurium CHS14 gyrA+ with GyrA D87G mutation; in short: as §1
[15] = tested on: Salmonella typhimurium; assay: Antimicrobial activity against Salmonella enterica serovar Typhimurium CHS14 with GyrA D87G mutation; in short: as §1
[16] = tested on: Salmonella typhimurium; assay: Antimicrobial activity against Salmonella enterica serovar Typhimurium CS9 gyrA+ with GyrA S83F, D87N, ParC S80I mutation; in short: as §1
[17] = tested on: Salmonella typhimurium; assay: Antimicrobial activity against Salmonella enterica serovar Typhimurium CHS38 tolC::Kan with GyrA D87G mutation; in short: as §1
[18] = tested on: Salmonella typhimurium; assay: Antimicrobial activity against Salmonella enterica serovar Typhimurium S21-3 gyrA+ with ParC S80I mutation; in short: as §1
[19] = tested on: Salmonella typhimurium; assay: Antimicrobial activity against Salmonella enterica serovar Typhimurium S21-2 gyrA+ with ParC S80I mutation; in short: as §1
[20] = tested on: Salmonella typhimurium; assay: Antimicrobial activity against Salmonella enterica serovar Typhimurium CS1 acrAB::Kan with GyrA S83F, D87N, ParC S80I mutation; in short: as §1
[21] = tested on: Salmonella typhimurium; assay: Antimicrobial activity against Salmonella enterica serovar Typhimurium S21-2 acrAB::Kan with GyrA S83F, ParC S80I mutation; in short: as §1
[22] = tested on: Salmonella typhimurium; assay: Antimicrobial activity against Salmonella enterica serovar Typhimurium CS1 gyrA+ with GyrA S83F, D87N, ParC S80I mutation; in short: as §1
[23] = tested on: Salmonella typhimurium; assay: Antimicrobial activity against Salmonella enterica serovar Typhimurium CS3 with GyrA S83F, D87N, ParC S80I mutation; in short: as §1
[24] = tested on: Salmonella typhimurium; assay: Antimicrobial activity against Salmonella enterica serovar Typhimurium S21 tolC::Kan; in short: as §2
[25] = tested on: Salmonella typhimurium; assay: Antimicrobial activity against Salmonella enterica serovar Typhimurium S21 gyrA+; in short: as §1
[26] = tested on: Salmonella typhimurium; assay: Antimicrobial activity against Salmonella enterica serovar Typhimurium S21-3 tolC::Kan with GyrA S83F, ParC S80I mutation; in short: as §1
[27] = tested on: Salmonella typhimurium; assay: Antimicrobial activity against Salmonella enterica serovar Typhimurium S21-4 gyrA+ with ParC S80I mutation; in short: as §1
[28] = tested on: Salmonella typhimurium; assay: Antimicrobial activity against Salmonella enterica serovar Typhimurium CHS14 tolC::Kan with GyrA D87G mutant; in short: as §1
[29] = tested on: Salmonella typhimurium; assay: Antimicrobial activity against Salmonella enterica serovar Typhimurium S21-2 with GyrA S83F, ParC S80I mutation; in short: as §1
[30] = tested on: Salmonella typhimurium; assay: Antimicrobial activity against Salmonella enterica serovar Typhimurium S21; in short: as §1
[31] = tested on: Salmonella typhimurium; assay: Antimicrobial activity against Salmonella enterica serovar Typhimurium CS1 tolC::Kan with GyrA S83F, D87N, ParC S80I mutation; in short: as §1
[32] = tested on: Salmonella typhimurium; assay: Antimicrobial activity against Salmonella enterica serovar Typhimurium CHS14 acrAB::Kan with GyrA D87G mutation; in short: as §1
[33] = tested on: Salmonella typhimurium; assay: Antimicrobial activity against Salmonella enterica serovar Typhimurium CS3 acrAB::Kan with GyrA S83F, D87N, ParC S80I mutation; in short: as §1
[34] = tested on: Salmonella typhimurium; assay: Antimicrobial activity against Salmonella enterica serovar Typhimurium CS9 acrAB::Kan with GyrA S83F, D87N, ParC S80I mutation; in short: as §1
[35] = tested on: Salmonella typhimurium; assay: Antimicrobial activity against Salmonella enterica serovar Typhimurium S21-1 gyrA+; in short: as §1
[36] = tested on: Salmonella typhimurium; assay: Antimicrobial activity against Salmonella enterica serovar Typhimurium CHS18 acrAB::Kan with GyrA S38F mutation; in short: as §1
[37] = tested on: Salmonella typhimurium; assay: Antimicrobial activity against Salmonella enterica serovar Typhimurium CS9 with GyrA S83F, D87N, ParC S80I mutation; in short: as §1
[38] = tested on: Salmonella typhimurium; assay: Antimicrobial activity against Salmonella enterica serovar Typhimurium S21-2 tolC::Kan with GyrA S83F, ParC S80I mutation; in short: as §1
[39] = tested on: Salmonella typhimurium; assay: Antimicrobial activity against Salmonella enterica serovar Typhimurium S21-4 acrAB::Kan with GyrA S83F, ParC S80I mutation; in short: as §1
[40] = tested on: Salmonella typhimurium; assay: Antimicrobial activity against Salmonella enterica serovar Typhimurium CHS38 gyrA+ with GyrA D87G mutation; in short: as §1
[41] = tested on: Salmonella typhimurium; assay: Antimicrobial activity against Salmonella enterica serovar Typhimurium CS9 tolC::Kan with GyrA S83F, D87N, ParC S80I mutation; in short: as §1
[42] = tested on: Salmonella typhimurium; assay: Antimicrobial activity against Salmonella enterica serovar Typhimurium CS1 with GyrA S83F, D87N, ParC S80I mutation; in short: as §1
[43] = tested on: Salmonella typhimurium; assay: Antimicrobial activity against Salmonella enterica serovar Typhimurium GyrA S21-1 acrAB::Kan with GyrA S83F mutation; in short: as §1
[44] = tested on: Salmonella typhimurium; assay: Antimicrobial activity against Salmonella enterica serovar Typhimurium CS3 tolC::Kan with GyrA S83F, D87N, parC S80I mutation; in short: as §1

Compound `O=C(O)c1cn(C2CC2)c2cc(N3CCNCC3)c(F)cc2c1=O` [CIPROFLOXACIN] has an MIC [1] of 0.25 µg/mL (≈ 0.754 µM), an MIC [2] of 32 µg/mL (≈ 96.6 µM) and an MIC [3] of 0.06 µg/mL (≈ 0.181 µM). For the same compound, the MIC [4] was < 0.015 µg/mL, the MIC [5] was 0.25 µg/mL (≈ 0.754 µM) and the MIC [6] was 0.06 µg/mL (≈ 0.181 µM). It also gave an MIC [7] of 0.03 µg/mL (≈ 0.0905 µM), an MIC [8] of 256 µg/mL (≈ 773 µM) and an MIC [9] of 0.12 µg/mL (≈ 0.362 µM). The MIC [10] was 0.06 µg/mL (≈ 0.181 µM), the MIC [11] was 0.03 µg/mL (≈ 0.0905 µM) and the MIC [12] was 0.25 µg/mL (≈ 0.754 µM). For the same compound, the MIC [13] was 0.03 µg/mL (≈ 0.0905 µM), the MIC [14] was < 0.015 µg/mL and the MIC [15] was 0.12 µg/mL (≈ 0.362 µM). The MIC [16] was 0.03 µg/mL (≈ 0.0905 µM), the MIC [17] was < 0.015 µg/mL and the MIC [18] was 2 µg/mL (≈ 6.04 µM). The MIC [19] was 0.25 µg/mL (≈ 0.754 µM), the MIC [20] was 4 µg/mL (≈ 12.1 µM) and the MIC [21] was 0.12 µg/mL (≈ 0.362 µM). For the same compound, the MIC [22] was 0.03 µg/mL (≈ 0.0905 µM), the MIC [23] was 16 µg/mL (≈ 48.3 µM) and the MIC [24] was < 0.015 µg/mL. The MIC [25] was < 0.015 µg/mL, the MIC [26] was 0.25 µg/mL (≈ 0.754 µM) and the MIC [27] was 4 µg/mL (≈ 12.1 µM). The MIC [28] was < 0.015 µg/mL, the MIC [29] was 4 µg/mL (≈ 12.1 µM) and the MIC [30] was < 0.015 µg/mL. For the same compound, the MIC [31] was 2 µg/mL (≈ 6.04 µM), the MIC [32] was < 0.015 µg/mL and the MIC [33] was 4 µg/mL (≈ 12.1 µM). For the same compound, the MIC [34] was 4 µg/mL (≈ 12.1 µM), the MIC [35] was 0.015 µg/mL (≈ 0.0453 µM) and the MIC [36] was 0.03 µg/mL (≈ 0.0905 µM). It also gave an MIC [37] of 16 µg/mL (≈ 48.3 µM), an MIC [38] of 0.12 µg/mL (≈ 0.362 µM) and an MIC [39] of 0.25 µg/mL (≈ 0.754 µM). For the same compound, the MIC [40] was < 0.015 µg/mL, the MIC [41] was 2 µg/mL (≈ 6.04 µM) and the MIC [42] was 16 µg/mL (≈ 48.3 µM). It also gave an MIC [43] of 0.06 µg/mL (≈ 0.181 µM) and an MIC [44] of 2 µg/mL (≈ 6.04 µM).

From ChEMBL document CHEMBL1142136, “Contribution of target gene mutations and efflux to decreased susceptibility of Salmonella enterica serovar typhimurium to fluoroquinolones and other antimicrobials” (2007)
